# Source: ChEMBL document CHEMBL5058577, “EUbOPEN Chemogenomics Library 2 (Multiplex)” (2022)
# System: HEK-293T
# Experiment: Multiplex assay against HEK293T
# Assay type: toxicity, cell-based
# Details: human
# How it was run: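 With compound added, live cells were imaged on a CQ1 microscope at 37°C and 5% CO2; staining with Hoechst33342, BioTracker Green Microtubule Cytoskeleton Dye, MitoTracker Red and Annexin V Alexa Fluor 680 had been done at seeding. The CellPathfinder machine-learning gating scheme split cells into Hoechst high-intensity objects or normal cells, normal cells into healthy, pyknosed or fragmented nuclei, and pyknosed cells into mitotic or apoptotic. The tubulin, mitochondrial-mass and membrane-permeability phenotypes are per cents of healthy-nucleus cells.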
# [1] = 12 h, 1 µM, compound concentration 1 uM, replicate 1
# [2] = 12 h, 1 µM, compound concentration 1 uM, replicate 2
# [3] = 12 h, 10 µM, compound concentration 10 uM, replicate 1
# [4] = 12 h, 10 µM, compound concentration 10 uM, replicate 2
# [5] = 24 h, 1 µM, compound concentration 1 uM, replicate 1
# [6] = 24 h, 1 µM, compound concentration 1 uM, replicate 2
# [7] = 24 h, 10 µM, compound concentration 10 uM, replicate 1
# [8] = 24 h, 10 µM, compound concentration 10 uM, replicate 2
# [9] = 48 h, 1 µM, compound concentration 1 uM, replicate 1
# [10] = 48 h, 1 µM, compound concentration 1 uM, replicate 2
# [11] = 48 h, 10 µM, compound concentration 10 uM, replicate 1
# [12] = 48 h, 10 µM, compound concentration 10 uM, replicate 2
structure (smiles),measurement,setting,value
Cc1cnc(-c2cc(N3CCN(C(=O)CCS(C)(=O)=O)CC3)ncc2Cl)c(C)c1,Population Apoptotic (%),[1],29%
same,Population Fragmented Nuclei (%),[1],6%
same,Population Healthy Nuclei (%),[1],76%
same,Population Hoechst High Intensity Objects (%),[1],4%
same,Population Membrane Permeable-Phenotype (%),[1],0%
same,Population Mitochondria Different-Phenotype (%),[1],50%
same,Population Mitotic Cells (%),[1],70%
same,Population Normal (%),[1],95%
same,Population Pyknosed Nuclei (%),[1],16%
same,Population Tubulin-Different-Phenotype (%),[1],33%
same,Total Cell Count,[1],276
same,Population Apoptotic (%),[2],42%
same,Population Healthy Nuclei (%),[2],75%
same,Population Hoechst High Intensity Objects (%),[2],9%
same,Population Mitochondria Different-Phenotype (%),[2],69%
same,Population Mitotic Cells (%),[2],57%
same,Population Normal (%),[2],90%
same,Population Pyknosed Nuclei (%),[2],17%
same,Population Tubulin-Different-Phenotype (%),[2],24%
same,Total Cell Count,[2],294
same,Population Apoptotic (%),[3],42%
same,Population Fragmented Nuclei (%),[3],7%
same,Population Healthy Nuclei (%),[3],82%
same,Population Hoechst High Intensity Objects (%),[3],10%
same,Population Membrane Permeable-Phenotype (%),[3],0%
same,Population Mitochondria Different-Phenotype (%),[3],47%
same,Population Mitotic Cells (%),[3],57%
same,Population Normal (%),[3],89%
same,Population Pyknosed Nuclei (%),[3],10%
same,Population Tubulin-Different-Phenotype (%),[3],40%
same,Total Cell Count,[3],409
same,Population Apoptotic (%),[4],45%
same,Population Healthy Nuclei (%),[4],75%
same,Population Hoechst High Intensity Objects (%),[4],7%
same,Population Mitochondria Different-Phenotype (%),[4],70%
same,Population Mitotic Cells (%),[4],54%
same,Population Normal (%),[4],92%
same,Population Pyknosed Nuclei (%),[4],17%
same,Population Tubulin-Different-Phenotype (%),[4],39%
same,Total Cell Count,[4],288
same,Population Apoptotic (%),[5],36%
same,Population Fragmented Nuclei (%),[5],8%
same,Population Healthy Nuclei (%),[5],78%
same,Population Hoechst High Intensity Objects (%),[5],2%
same,Population Membrane Permeable-Phenotype (%),[5],1%
same,Population Mitochondria Different-Phenotype (%),[5],30%
same,Population Mitotic Cells (%),[5],63%
same,Population Normal (%),[5],97%
same,Population Pyknosed Nuclei (%),[5],12%
same,Population Tubulin-Different-Phenotype (%),[5],21%
same,Total Cell Count,[5],368
same,Population Apoptotic (%),[6],40%
same,Population Fragmented Nuclei (%),[6],7%
same,Population Healthy Nuclei (%),[6],83%
same,Population Hoechst High Intensity Objects (%),[6],6%
same,Population Membrane Permeable-Phenotype (%),[6],0%
same,Population Mitochondria Different-Phenotype (%),[6],36%
same,Population Mitotic Cells (%),[6],60%
same,Population Normal (%),[6],93%
same,Population Pyknosed Nuclei (%),[6],9%
same,Population Tubulin-Different-Phenotype (%),[6],13%
same,Total Cell Count,[6],413
same,Population Apoptotic (%),[7],33%
same,Population Fragmented Nuclei (%),[7],15%
same,Population Healthy Nuclei (%),[7],76%
same,Population Hoechst High Intensity Objects (%),[7],5%
same,Population Membrane Permeable-Phenotype (%),[7],0%
same,Population Mitochondria Different-Phenotype (%),[7],29%
same,Population Mitotic Cells (%),[7],66%
same,Population Normal (%),[7],94%
same,Population Pyknosed Nuclei (%),[7],8%
same,Population Tubulin-Different-Phenotype (%),[7],31%
same,Total Cell Count,[7],550
same,Population Apoptotic (%),[8],51%
same,Population Fragmented Nuclei (%),[8],7%
same,Population Healthy Nuclei (%),[8],80%
same,Population Mitochondria Different-Phenotype (%),[8],47%
same,Population Mitotic Cells (%),[8],48%
same,Population Pyknosed Nuclei (%),[8],12%
same,Population Tubulin-Different-Phenotype (%),[8],22%
same,Total Cell Count,[8],392
same,Population Apoptotic (%),[9],27%
same,Population Fragmented Nuclei (%),[9],17%
same,Population Healthy Nuclei (%),[9],76%
same,Population Hoechst High Intensity Objects (%),[9],1%
same,Population Membrane Permeable-Phenotype (%),[9],1%
same,Population Mitochondria Different-Phenotype (%),[9],17%
same,Population Mitotic Cells (%),[9],72%
same,Population Normal (%),[9],98%
same,Population Pyknosed Nuclei (%),[9],6%
same,Population Tubulin-Different-Phenotype (%),[9],10%
same,Total Cell Count,[9],718
same,Population Apoptotic (%),[10],34%
same,Population Fragmented Nuclei (%),[10],14%
same,Population Healthy Nuclei (%),[10],78%
same,Population Hoechst High Intensity Objects (%),[10],2%
same,Population Membrane Permeable-Phenotype (%),[10],0%
same,Population Mitochondria Different-Phenotype (%),[10],22%
same,Population Mitotic Cells (%),[10],65%
same,Population Normal (%),[10],97%
same,Population Tubulin-Different-Phenotype (%),[10],6%
same,Total Cell Count,[10],595
same,Population Apoptotic (%),[11],25%
same,Population Fragmented Nuclei (%),[11],14%
same,Population Healthy Nuclei (%),[11],78%
same,Population Hoechst High Intensity Objects (%),[11],4%
same,Population Membrane Permeable-Phenotype (%),[11],0%
same,Population Mitochondria Different-Phenotype (%),[11],23%
same,Population Mitotic Cells (%),[11],74%
same,Population Normal (%),[11],95%
same,Population Pyknosed Nuclei (%),[11],7%
same,Population Tubulin-Different-Phenotype (%),[11],17%
same,Total Cell Count,[11],753
same,Population Apoptotic (%),[12],36%
same,Population Healthy Nuclei (%),[12],77%
same,Population Hoechst High Intensity Objects (%),[12],3%
same,Population Mitochondria Different-Phenotype (%),[12],32%
same,Population Mitotic Cells (%),[12],63%
same,Population Normal (%),[12],96%
same,Population Pyknosed Nuclei (%),[12],8%
same,Population Tubulin-Different-Phenotype (%),[12],15%
same,Total Cell Count,[12],576
